Measurements: ChEMBL document CHEMBL1128250, “Structure-activity studies of 2,3,4,4a,5,9b-hexahydroindeno[1,2-c]pyridines as antispermatogenic agents for male contraception” (1995)
Where “and” joins values, the source holds several entries; their conditions need not be identical. Equal values may be shown once.

Columns and labels:
Mus musculus [1] = test: Effect on right testes weight single oral dose of 30 mg/kg was given and the change after 1 hr of dosing was observed; assay type: functional, Testis
In short: (§1)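 Male CD-1 outbred Swiss albino mice, single oral gavage in acetate buffer pH 5 (10 mL/kg), 3, 10 or 30 mg/kg, plus vehicle control. Killed on day 1, 3 or 14 after dosing (times are days, not hours). Testes removed, right and left weighed separately, sectioned for histology and scored on a 0–6 spermatogenic index. Body weight change recorded. Mean ± SEM, n = 5; p < 0.05 versus control.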

Mus musculus [2] = test: Effect on left testes weight single oral dose of 30 mg/kg was given and the change after 1 hr of dosing was observed.; assay type: functional, Testis; in short: as §1
Mus musculus [3] = test: Tested for its effect on mouse testes weight 3 days after single oral dose (90 mg/kg); assay type: functional, Testis
In short: (§2)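 CD-1 outbred Swiss albino male mice, 5 per dose, single gavage on day 0 at 10 mL/kg. Vehicle was 0.15 M acetate buffer pH 5, ethanol/Tween-20/water (3:7:90), or 1% Tween-20 in water. CO2 euthanasia 72 h later. Testes weighed and histologically scored (spermatogenic index 0–6). Values are % reduction versus the assay's vehicle control. Positive control was 30 mg/kg of the parent compound. Significance by Dunnett's one-tailed t-test, p < 0.05.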

Mus musculus [4] = test: Tested for its effect on mouse testes weight 3 days after single oral dose (30 mg/kg); assay type: functional, Testis; in short: as §2
Mus musculus [5] = test: Effect on spermatogenic index single oral dose of 3 mg/kg was given and the change after 1 hr of dosing was observed.; assay type: functional; in short: as §1
Mus musculus [6] = test: Tested for its effect on testes weight 3 days after single sub cutaneous dose (10 mg/kg); assay type: functional, Testis
In short: (§3)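 CD-1 outbred Swiss albino male mice, 5 per dose, single subcutaneous injection on day 0 at 10 mL/kg in ethanol/Tween-20/water (3:7:90). Killed 72 h later. Testes weighed and scored for spermatogenic index (0–6). Results are % reduction versus vehicle control. Each assay included a 30 mg/kg positive control. Dunnett's one-tailed t-test, p < 0.05. Oral versus sc route compared by ANOVA.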

Mus musculus [7] = test: Effect on right testes weight single oral dose of 30 mg/kg was given and the change after 3 hr of dosing was observed.; assay type: functional, Testis; in short: as §1
Mus musculus [8] = test: tested for its effect on mouse testes weight 3 days after single oral dose (3 mg/kg); assay type: functional, Testis
In short: (§4)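 Male CD-1 (ICR)BR outbred Swiss albino mice, 5/dose, given one oral gavage dose (10 mL/kg) on day 0 in 0.15 M acetate buffer pH 5, ethanol/Tween-20/water (3:7:90), or 1% Tween-20 in water; vehicle and positive-control groups in each assay. Killed by CO2 72 h later; testes weighed. Expressed as % reduction versus vehicle control; Dunnett's one-tailed t-test.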

Mus musculus [9] = test: Tested for its effect on spermatogenic index 3 days after single oral dose (1 mg/kg),; assay type: functional; in short: as §2
Mus musculus [10] = test: Tested for its effect on mouse testes weight 3 days after single sub cutaneous dose (5 mg/kg); assay type: functional, Testis; in short: as §3
Mus musculus [11] = test: tested for its effect on mouse testes weight 3 days after single oral dose (1 mg/kg); assay type: functional, Testis; in short: as §4
Mus musculus [12] = test: Effect on spermatogenic index single oral dose of 3 mg/kg was given and the change after 14 hr of dosing was observed; assay type: functional; in short: as §1
Mus musculus [13] = test: Effect on right testes weight single oral dose of 3 mg/kg was given and the change after 3 hr of dosing was observed.; assay type: functional, Testis; in short: as §1
Mus musculus [14] = species on record: Mus musculus; test: Tested for its effect on spermatogenic index 3 days after single sub cutaneous dose; assay type: functional; in short: as §3
Mus musculus [15] = test: Tested for its effect on mouse testes weight 3 days after single sub cutaneous (10 mg/kg); assay type: functional, Testis; in short: as §3
Mus musculus [16] = test: Effect on left testes body weight single oral dose of 3 mg/kg was given and the change after 14 hr of dosing was observed.; assay type: functional, Testis; in short: as §1
Mus musculus [17] = test: Effect on right testes weight after 1 hr of dosing was observed.; assay type: functional, Testis; in short: as §1
Mus musculus [18] = test: Effect on spermatogenic index single oral dose of 30 mg/kg was given and the change after 14 hr of dosing was observed; assay type: functional; in short: as §1
Mus musculus [19] = test: Effect on spermatogenic index single oral dose of 30 mg/kg was given and the change after 1 hr of dosing was observed.; assay type: functional; in short: as §1
Mus musculus [20] = test: Effect on right testes weight single oral dose of 30 mg/kg was given and the change after 14 hr of dosing was observed.; assay type: functional, Testis; in short: as §1
Mus musculus [21] = test: Tested for its effect on spermatogenic index 3 days after single sub cutaneous dose (10 mg/kg); assay type: functional
In short: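 Single subcutaneous injection, 10 mL/kg, to male CD-1 mice (5 per dose) in ethanol/Tween-20/water (3:7:90, v/v/v) on day 0. Mice were killed at 72 h; testes were weighed and histology scored for spermatogenic index (0–6). Results are % reduction from the vehicle control, with a 30 mg/kg positive control group. Dunnett's one-tailed t-test.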

Mus musculus [22] = test: Effect on left testes body weight single oral dose of 10 mg/kg was given and the change after 3 hr of dosing was observed.; assay type: functional, Testis; in short: as §1
Mus musculus [23] = test: Effect on right testes weight single oral dose of 3 mg/kg was given and the change after 1 hr of dosing was observed. Data are given as mean +/- SEM (N=5), P<0.05, compared to control; assay type: functional, Testis; in short: as §1
Mus musculus [24] = test: Effect on left testes body weight single oral dose of 10 mg/kg was given and the change after 14 hr of dosing was observed.; assay type: functional, Testis; in short: as §1
Mus musculus [25] = test: Effect on left testes body weight single oral dose of 10 mg/kg was given and the change after 1 h of dosing was observed.; assay type: functional, Testis; in short: as §1
Mus musculus [26] = test: Effect on spermatogenic index single oral dose of 30 mg/kg was given and the change after 3 hr of dosing was observed.; assay type: functional; in short: as §1
Mus musculus [27] = test: Tested for its effect on mouse testes weight 3 days after single sub cutaneous dose (30 mg/kg); assay type: functional, Testis; in short: as §3
Mus musculus [28] = test: tested for its effect on spermatogenic index 3 days after single oral dose (30 mg/kg); assay type: functional
In short: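 Male CD-1 (ICR)BR outbred Swiss albino mice, 5/dose, single oral gavage dose (10 mL/kg) on day 0 in acetate buffer pH 5 or Tween-20-based vehicle; killed 72 h later. Testis cross-sections scored histologically on a 0–6 spermatogenic index (Sertoli only to >100 late spermatids/tubule). Reported as % reduction versus vehicle control; Dunnett's one-tailed t-test.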

Mus musculus [29] = test: Effect on right testes body weight single oral dose of 10 mg/kg was given and the change after 14 h of dosing was observed.; assay type: functional, Testis; in short: as §1
Mus musculus [30] = test: tested for its effect on spermatogenic index 3 days after single sub cutaneous dose (10 mg/kg); assay type: functional
In short: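 CD-1 male mice, 5/dose, injected subcutaneously once (10 mL/kg) on day 0 in ethanol/Tween-20/water (3:7:90); vehicle and positive controls included. Killed by CO2 after 72 h; testes weighed and sectioned, with histology scored as a 0–6 spermatogenic index. Both read-outs given as % reduction from control; Dunnett's one-tailed t-test.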

Mus musculus [31] = test: Tested for its effect on testes weight 3 days after single oral dose (90 mg/kg); assay type: functional, Testis; in short: as §2
Mus musculus [32] = test: Tested for its effect on spermatogenic index 3 days after single oral dose (30 mg/kg),; assay type: functional; in short: as §2
Mus musculus [33] = test: Tested for its effect on testes weight 3 days after single oral dose (30 mg/kg); assay type: functional, Testis; in short: as §2
Mus musculus [34] = test: Effect on change in body weight single oral dose of 10 mg/kg was given and the change after 14 hr of dosing was observed.; assay type: functional; in short: as §1
Mus musculus [35] = test: Tested for its effect on spermatogenic index 3 days after single oral dose (30 mg/kg); assay type: functional; in short: as §2
Mus musculus [36] = test: Tested for its effect on mouse testes weight 3 days after single oral dose (10 mg/kg); assay type: functional, Testis; in short: as §2
Mus musculus [37] = test: Effect on left testes body weight single oral dose of 3 mg/kg was given and the change after 3 hr of dosing was observed.; assay type: functional, Testis; in short: as §1

Structure (SMILES): CCN1CC[C@H]2[C@H](c3ccc(C)cc3)c3cc(C)ccc3[C@H]2C1.Cl
- Testes weight (Mus musculus [1]): 93.9 mg
- Testes weight (Mus musculus [2]): 92.8 mg
- Reduction (Mus musculus [3]): 10%
- Reduction (Mus musculus [4]): 24%
- Spermatogenic index (Mus musculus [5]): 6
- Reduction (Mus musculus [6]): -11%
- Testes weight (Mus musculus [7]): 81 mg
- Reduction (Mus musculus [8]): 13%
- Reduction (Mus musculus [9]): 7%
- Reduction (Mus musculus [10]): 5%
- Reduction (Mus musculus [11]): 25%
- Spermatogenic index (Mus musculus [12]): 6
- Testes weight (Mus musculus [13]): 112.6 mg
- Reduction (Mus musculus [14]): 0%
- Reduction (Mus musculus [15]): -3%
- Testes weight (Mus musculus [16]): 119.3 mg
- Change in body weight (Mus musculus [17]): 3.22 g
- Spermatogenic index (Mus musculus [18]): 1.7
- Spermatogenic index (Mus musculus [19]): 4.4
- Testes weight (Mus musculus [20]): 49.4 mg and 47.1 mg
- Reduction (Mus musculus [21]): 0% and 10%
- Testes weight (Mus musculus [22]): 107.8 mg
- Testes weight (Mus musculus [23]): 104.9 mg
- Testes weight (Mus musculus [24]): 101.6 mg
- Testes weight (Mus musculus [25]): 88.5 mg
- Spermatogenic index (Mus musculus [26]): 3
- Reduction (Mus musculus [27]): 14%
- Reduction (Mus musculus [28]): 62%
- Testes weight (Mus musculus [29]): 104.8 mg
- Reduction (Mus musculus [30]): 41%
- Reduction (Mus musculus [31]): 4%
- Reduction (Mus musculus [32]): 9%
- Reduction (Mus musculus [33]): 10%
- Change in body weight (Mus musculus [34]): 3.18 g
- Reduction (Mus musculus [35]): 50% and 39%
- Reduction (Mus musculus [36]): 10%
- Testes weight (Mus musculus [37]): 106.1 mg
